The list is not random: actives were taken first. Their share in the collection is about 29%.
CYP2C9 inh – inhibitors of human CYP2C9; P11712; AID 777; 20% of 96,000 active; CYP2C9 Supersomes, luciferin-H conversion, luminescence; inhibition, % at 5 µM;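 active = blocking of liver enzyme CYP2C9 beyond about 50% at 5 µM, limit read from the data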
Ecoli WT expand – blocks growth of wild type E. coli BW25113; OD600 absorbance; growth inhibition, % at 100 µM; 0.15% of 98,000 active;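 active = growth inhibition above about 50% at one test dose, limit read from the data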;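 note: growth measured after 20 h incubation at 37 °C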
CYP2C19 inh – blocks human cytochrome P450 2C19. AID 778. CYP2C19 Supersomes, luciferin-H EGE luminescence, 30 min. 21% of 96,000 active. inhibition, % at 5 µM;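 active = CYP2C19 inhibition above a set limit at 5 µM in the primary screen, cut at about 50% in these data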;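 note: plate controls were negative control wells for no effect and 2.5 mM tranylcypromine positive control for full effect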
Target sequence (P33261 whole entry, looked up): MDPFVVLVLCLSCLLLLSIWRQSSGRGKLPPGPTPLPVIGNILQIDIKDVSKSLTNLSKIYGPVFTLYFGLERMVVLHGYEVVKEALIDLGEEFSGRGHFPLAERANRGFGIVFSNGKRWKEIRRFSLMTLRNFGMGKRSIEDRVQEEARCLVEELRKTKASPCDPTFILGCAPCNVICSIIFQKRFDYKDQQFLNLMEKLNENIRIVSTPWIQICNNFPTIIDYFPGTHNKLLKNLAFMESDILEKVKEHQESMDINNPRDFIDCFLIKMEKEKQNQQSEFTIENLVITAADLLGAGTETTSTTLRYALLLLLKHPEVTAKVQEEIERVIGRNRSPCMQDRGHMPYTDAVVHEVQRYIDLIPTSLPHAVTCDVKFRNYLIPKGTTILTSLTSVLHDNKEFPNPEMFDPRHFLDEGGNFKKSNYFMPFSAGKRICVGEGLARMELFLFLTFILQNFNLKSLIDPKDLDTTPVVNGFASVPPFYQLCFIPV
tolC growth inh – E. coli tolC mutant growth inhibition; E. coli BW25113 tolC mutant growth, OD615; growth inhibition, % at 10 µM (by protocol); 2.2% of 65,000 active; AID 573;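 active = growth inhibition at or above a cutoff equal to the mean over every tested compound plus 3 SD, cut at about 60% in these data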;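 note: growth measured after 20 h incubation at 37 °C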
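Test system: E. coli BW25113 ΔtolC::kan bacteria; incubation: 37 °C, 20 h exposure; medium: LB broth supplemented with 50 µg/mL kanamycin; read-out basis: percent growth inhibition; signal: A615 absorbance measurement; compound: 10 µM final, single dose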
CYP2C9 act – increases human cytochrome P450 2C9 activity. recombinant CYP2C9, luciferin-H conversion, luminescence; hits give high values; factor 1 = untreated enzyme, 0 = blocked. activation factor at 5 µM. 1.4% of 96,000 active;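 active = activation factor of 2 or more for CYP2C9 at a 5 µM dose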;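 note: 0 = sulfaphenazole-blocked wells and 1 = vehicle-only wells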
CYP2C19 activ – increases human CYP2C19 enzyme activity; P33261; recombinant CYP2C19, luciferin-H EGE luminescence; hits give high values; 0 = fully inhibited enzyme, 1 = untreated enzyme; activation factor at 5 µM; 96,000 tested, under 10 active; AID 1025;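 active = activation factor of at least 2 at 5 µM in the primary screen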;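 note: 0 = wells with 2.5 mM tranylcypromine and 1 = vehicle-only wells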
* hit, by the source's call.

What do the screens show for `O=C(NCc1ccccn1)c1ccc(Cl)cc1Cl`?
CYP2C9 inh: 24; Ecoli WT expand: 6; CYP2C19 inh: 24; tolC growth inh: 2; CYP2C9 act: 0.8; CYP2C19 activ: 0.8

What do the screens show for `Cc1cc(C)cc(N(CC(=O)N2CCC(C)CC2)S(C)(=O)=O)c1`?
CYP2C9 inh: -123; Ecoli WT expand: 5; CYP2C19 inh: 13; tolC growth inh: 4; CYP2C9 act: 2.2*; CYP2C19 activ: 0.9

What do the screens show for `N#CCCNC(=O)CCN1CCOCC1`?
CYP2C9 inh: -12; Ecoli WT expand: -7; CYP2C19 inh: -21; tolC growth inh: -16; CYP2C9 act: 1.1; CYP2C19 activ: 1.2

Results for Cc1ccc(C(=O)CC(C(=O)O)c2cn(CCC#N)c3ccccc23)cc1 (stereo not given) ?
CYP2C9 inh: 40; Ecoli WT expand: 1; CYP2C19 inh: 8; tolC growth inh: 3; CYP2C9 act: 0.6; CYP2C19 activ: 0.9

Results for Nc1nc(CN2CCN(c3ccccc3)CC2)nc(N2CCCc3ccccc32)n1 ?
CYP2C9 inh: 60*; Ecoli WT expand: 6; CYP2C19 inh: 62*; tolC growth inh: 17; CYP2C9 act: 0.4; CYP2C19 activ: 0.4

Results for COc1ccc(CCN(C(=O)C(F)(F)F)C(C(=O)NC2CCCC2)c2cccs2)cc1 (stereo not given) ?
CYP2C9 inh: 77*; Ecoli WT expand: -10; CYP2C19 inh: 63*; CYP2C9 act: 0.2; CYP2C19 activ: 0.4

How did Cc1ccc2cc(CN(C(=O)c3ccncc3)C(C)C)c(=O)[nH]c2c1 do in these assays?
CYP2C9 inh: 22; Ecoli WT expand: -3; CYP2C19 inh: 23; tolC growth inh: 5; CYP2C9 act: 0.8; CYP2C19 activ: 0.8

How did O=C(CSc1nnc(Nc2ccccc2)s1)NCc1ccco1 do in these assays?
CYP2C9 inh: 37; Ecoli WT expand: -5; CYP2C19 inh: 42; tolC growth inh: -9; CYP2C9 act: 0.6; CYP2C19 activ: 0.6

Results for CC(=O)Nc1cccc(C(=O)OC(C(=O)c2ccc(C)cc2)c2ccccc2)c1 (stereo not given) ?
CYP2C9 inh: 76*; Ecoli WT expand: -8; CYP2C19 inh: 36; CYP2C9 act: 0.2; CYP2C19 activ: 0.6

Results for O=[N+]([O-])c1ccc(Oc2c(F)c(F)nc(N3CCCC3)c2F)cc1 ?
CYP2C9 inh: 5; Ecoli WT expand: 1; CYP2C19 inh: 40; CYP2C9 act: 1; CYP2C19 activ: 0.6

Results for N#Cc1cc(N)ccc1Sc1ccc(Cl)cc1 ?
CYP2C9 inh: -87; Ecoli WT expand: 32; CYP2C19 inh: 50; CYP2C9 act: 1.9; CYP2C19 activ: 0.5

How did CCC(OC(=O)CCc1nc2ccccc2[nH]c1=O)C(=O)c1ccccc1 (stereo not given) do in these assays?
CYP2C9 inh: 79*; Ecoli WT expand: -1; CYP2C19 inh: 99*; tolC growth inh: 18; CYP2C9 act: 0.2; CYP2C19 activ: 0

Results for O=C(CSc1nc2ccccc2c(=O)[nH]1)c1ccc(O)c(O)c1 ?
CYP2C9 inh: 77*; Ecoli WT expand: 10; CYP2C19 inh: 22; tolC growth inh: 18; CYP2C9 act: 0.2; CYP2C19 activ: 0.8

What do the screens show for `CCCNC(=S)Nc1ccc(Oc2ccccc2)cc1`?
CYP2C9 inh: 42; Ecoli WT expand: 31; CYP2C19 inh: 68*; CYP2C9 act: 0.6; CYP2C19 activ: 0.3

How did COc1ccc(COc2ccsc2C(=O)Nc2ccc(Cl)cc2)cc1 do in these assays?
CYP2C9 inh: 59*; Ecoli WT expand: -13; CYP2C19 inh: 10; CYP2C9 act: 0.4; CYP2C19 activ: 0.9

What do the screens show for `CCOC(=O)C1=C(N)OC2=C(C(=O)CCC2)C1c1ccccc1OCC` (stereo not given)?
CYP2C9 inh: 49; Ecoli WT expand: 0; CYP2C19 inh: 80*; tolC growth inh: 0; CYP2C9 act: 0.5; CYP2C19 activ: 0.2

Results for Cc1ccccc1N(C)S(=O)(=O)c1ccc2[nH]cc(C(=O)NCC3CCCO3)c(=O)c2c1 (stereo not given) ?
CYP2C9 inh: 91*; Ecoli WT expand: -9; CYP2C19 inh: 53*; tolC growth inh: 23; CYP2C9 act: 0.1; CYP2C19 activ: 0.5

Results for CCN1CCN(c2nc(SC)nc3sc4c(c23)CC(C)(C)OC4)CC1 ?
CYP2C9 inh: 57*; Ecoli WT expand: -4; CYP2C19 inh: 43; tolC growth inh: 2; CYP2C9 act: 0.4; CYP2C19 activ: 0.6

How did N#Cc1c(N)nc(SCC(=O)NC2CCCCC2)c(C#N)c1-c1ccc(Cl)cc1 do in these assays?
CYP2C9 inh: -10; Ecoli WT expand: 4; CYP2C19 inh: -5; tolC growth inh: 5; CYP2C9 act: 1.1; CYP2C19 activ: 1.1

Results for Cc1ccc(OCC(=O)Nn2c(C)nc3ccccc3c2=O)c(C(C)C)c1 ?
CYP2C9 inh: 98*; Ecoli WT expand: -17; CYP2C19 inh: 4; CYP2C9 act: 0; CYP2C19 activ: 1

How did COCCn1c(SCC(=O)N2CCCCC2)nc2ccccc2c1=O do in these assays?
CYP2C9 inh: 22; Ecoli WT expand: -3; CYP2C19 inh: 23; tolC growth inh: -3; CYP2C9 act: 0.8; CYP2C19 activ: 0.8

How did O=C(Nc1ccc(S(=O)(=O)N2CCN(Cc3ccccc3)CC2)cc1)c1cnccn1 do in these assays?
CYP2C9 inh: 52*; Ecoli WT expand: -7; CYP2C19 inh: 29; tolC growth inh: -15; CYP2C9 act: 0.5; CYP2C19 activ: 0.7

How did CCc1cccc(NC(=O)Nc2cccs2)c1 do in these assays?
CYP2C9 inh: 38; Ecoli WT expand: 12; CYP2C19 inh: 28; tolC growth inh: 38; CYP2C9 act: 0.6; CYP2C19 activ: 0.7

How did C=CC(O)Cc1c(C)n[nH]c1C (stereo not given) do in these assays?
CYP2C9 inh: -15; Ecoli WT expand: 3; CYP2C19 inh: -1; tolC growth inh: 10; CYP2C9 act: 1.2; CYP2C19 activ: 1

What do the screens show for `C=C(c1ccc(O)cc1)c1ccc(O)cc1`?
CYP2C9 inh: 98*; Ecoli WT expand: 28; CYP2C19 inh: 96*; tolC growth inh: 21; CYP2C9 act: 0; CYP2C19 activ: 0

What do the screens show for `COc1ccc(NC(=O)c2ccccc2NC(=O)c2ccco2)c(OC)c1`?
CYP2C9 inh: 59*; Ecoli WT expand: -4; CYP2C19 inh: 24; tolC growth inh: -1; CYP2C9 act: 0.4; CYP2C19 activ: 0.8

What do the screens show for `COc1ccc(C(=O)N2CCN(S(=O)(=O)c3ccccc3)CC2)c(OC)c1`?
CYP2C9 inh: 32; Ecoli WT expand: 7; CYP2C19 inh: 39; tolC growth inh: -4; CYP2C9 act: 0.7; CYP2C19 activ: 0.6

How did CC12CCC(C(=O)N3CCN(c4ccccc4)CC3)(CC1=O)C2(C)C (stereo not given) do in these assays?
CYP2C9 inh: 13; Ecoli WT expand: -2; CYP2C19 inh: 54*; tolC growth inh: 1; CYP2C9 act: 0.9; CYP2C19 activ: 0.5

Results for CCOc1ccc(S(=O)(=O)Nc2cc(Sc3ncn[nH]3)c3oc(=O)sc3c2)cc1 ?
CYP2C9 inh: 67*; Ecoli WT expand: 13; CYP2C19 inh: 69*; tolC growth inh: 26; CYP2C9 act: 0.3; CYP2C19 activ: 0.3
